# Screening results (PubChem BioAssay)
# Only some compounds are listed: those with a hit (about 2.8% of all), similar ones and a draw of the others.
# PAFAH1B2 FP inh: PAFAH1B2 (human) inhibition | P68402 | recombinant PAFAH1B2, FP-rhodamine activity probe, fluorescence polarization | inhibition, % at 3.39 µM | 340,000 tested, 1.2% active | AID 492953;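 active = inhibition above the mean of all tested compounds plus 3 SD, cut at about 24% in these data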;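 note: 0% = enzyme with DMSO and 100% = wells lacking PAFAH1B2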
# Target sequence (P68402 whole entry, looked up): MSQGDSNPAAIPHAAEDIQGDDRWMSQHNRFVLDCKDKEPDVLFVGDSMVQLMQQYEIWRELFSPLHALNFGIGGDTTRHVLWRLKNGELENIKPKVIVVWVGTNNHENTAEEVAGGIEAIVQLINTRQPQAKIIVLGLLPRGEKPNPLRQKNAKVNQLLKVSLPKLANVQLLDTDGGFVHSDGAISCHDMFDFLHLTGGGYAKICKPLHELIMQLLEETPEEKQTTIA
# PAFAH1B3 inh: blocks human PAF acetylhydrolase 1B catalytic subunit 3; Q15102; recombinant PAFAH1B3, FP-rhodamine probe, fluorescence polarization; inhibition, % at 3.39 µM; 340,000 tested, 0.28% active;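 active = inhibition above the screen-wide average of all tested compounds plus 3 SD, cut at about 25% in these data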;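 note: 0% = enzyme with DMSO only and 100% = wells lacking PAFAH1B3 protein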
# PAFAH2 inh: inhibitors of human PAFAH2; AID 492956; Q99487; inhibition, % at 3.39 µM; recombinant PAFAH2, FP-rhodamine activity probe, fluorescence polarization; 340,000 tested, 0.99% active;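 active = inhibition above the mean over all tested compounds plus 3 SD, cut at about 30% in these data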;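 note: inhibitors block probe labeling of enzyme so polarization drops; 0% = enzyme with DMSO and 100% = wells lacking PAFAH2 protein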
# pPAFAH inh: inhibitors of human plasma PAF acetylhydrolase (pPAFAH); Q13093; recombinant pPAFAH, FP-rhodamine probe fluorescence polarization; inhibition, % at 3.39 µM; 330,000 tested, 1.5% active; AID 463082;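 active = inhibition above the mean inhibition across the screen plus 3 SD, cut at about 25% in these data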;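 note: inhibitors block binding of the rhodamine activity-based probe so polarization drops; 0% = enzyme with DMSO and 100% = wells lacking pPAFAH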
# Target sequence (Q13093 whole entry, looked up): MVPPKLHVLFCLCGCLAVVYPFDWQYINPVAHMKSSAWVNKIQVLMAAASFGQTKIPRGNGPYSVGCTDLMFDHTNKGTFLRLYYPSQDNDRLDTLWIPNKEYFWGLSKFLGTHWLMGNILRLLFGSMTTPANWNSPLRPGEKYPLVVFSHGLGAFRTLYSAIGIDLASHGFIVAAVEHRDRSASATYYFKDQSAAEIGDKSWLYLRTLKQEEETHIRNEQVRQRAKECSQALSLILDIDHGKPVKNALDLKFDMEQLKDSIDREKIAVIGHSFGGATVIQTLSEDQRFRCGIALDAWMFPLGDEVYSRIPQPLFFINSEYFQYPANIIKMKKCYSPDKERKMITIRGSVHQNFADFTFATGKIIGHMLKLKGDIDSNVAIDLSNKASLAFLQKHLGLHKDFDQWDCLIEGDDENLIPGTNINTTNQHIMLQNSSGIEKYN
# mABHD4 FP: inhibitors of mouse ABHD4; purified mABHD4, FP-Rh probe fluorescence polarization; 370,000 tested, 0.54% active; inhibition, % at 8.92 µM;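 active = inhibition exceeding the mean over every tested compound plus 3 SD, cut at about 30% in these data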;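 note: 0% = plate median of compound wells and 100% = S159A mutant with DMSO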
#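 system = mouse ABHD4 enzyme, wild type | medium = HEPES pH 7.0, NaCl, Pluronic buffer | also added = FP-Rh probe | incubation = Enzyme–compound pre-incubation 45 min, then probe 60 min, both 25 °C | technique = fluorescence polarization, excitation 525 nm, emission 598 nm, BODIPY TMR filters | controls = S159A mutant high control, sample median low control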
# HTRA1 inhibitor: HTRA1 (human) protease inhibition; inhibition, % at 5.96 µM; 340,000 tested, 0.5% active; Q92743; recombinant HTRA1, FP-rhodamine activity-based probe, fluorescence polarization; in the data active = inhibition above about 36%;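 note: 0% = enzyme with DMSO and 100% = wells lacking enzyme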
# Starred values were filed as active, the others as inactive; · = no result shown.
SMILES,PAFAH1B2 FP inh,PAFAH1B3 inh,PAFAH2 inh,pPAFAH inh,mABHD4 FP,HTRA1 inhibitor
O=C(COC(=O)c1cccc(S(=O)(=O)NCc2ccccc2)c1)Nc1ccccc1OC(F)F,10.1,6.0,43.0*,31.7*,-7.4,-11.0
N#CCC(=O)NNC(=S)NC(=O)C(c1ccccc1)c1ccccc1,29.0*,8.0,-3.9,10.2,7.7,22.8
CC(=O)CC[C@H]1CC[C@]2(CCCN(S(C)(=O)=O)C2)O1,·,·,·,·,-5.9,·
N#Cc1ccc(OC[C@@H](O)CN2CCC(C(O)(c3ccccc3)c3ccccc3)CC2)cc1,·,·,·,·,5.1,·
CC(C)(C)C1CCC(=O)C(C2(O)C(=O)Nc3ccccc32)C1 (stereo not drawn),27.1*,10.2,0.3,5.4,-6.7,3.6
COC1=C/C(=C/c2c(N)n3nc(-c4ccc(C)cc4)sc3nc2=O)C=CC1=O,27.5*,18.0,13.0,·,-19.2,-20.7
CN(CCO)C1CN(Cc2cn(Cc3ccccc3F)nn2)S(=O)(=O)C1 (stereo not drawn),·,·,·,·,14.8,·
N#Cc1cc2c(nc1SCC(O)CS(=O)(=O)Cc1ccc(Cl)cc1)CCCC2 (stereo not drawn),29.6*,-1.9,9.8,14.1,-16.1,-31.5
OC(c1ccc(Cl)cc1)c1nnc(-c2ccccc2)o1 (stereo not drawn),24.5*,0.2,3.0,-2.4,-8.2,-10.7
COc1ccc(NC(=O)COC(=O)/C=C/c2ccccc2[N+](=O)[O-])cc1OC,6.1,5.5,17.4,29.7*,-9.4,0.0
C=C(C)COc1ccc2c(C)c(CCC(=O)N3C[C@H]4C[C@@H](C3)c3cccc(=O)n3C4)c(=O)oc2c1,6.8,4.5,-1.0,25.1*,-2.1,2.1
Cc1[nH]nc2c1C(c1ccccc1)N(Cc1ccccc1)C2=O (stereo not drawn),·,·,·,·,0.2,·
N/C(=N\OC(=O)CCC1CCCC1)c1ccc(Cl)cc1,25.3*,-6.5,9.8,-2.2,-0.1,-0.3
CC1CCN(S(=O)(=O)c2ccc(N=NC3=C(O)CC(C)(C)CC3=O)cc2)CC1,45.2*,2.8,-7.1,2.6,5.4,2.7
CCOC(=O)[C@@]12CCCC3=C1N(CCC3)C(=O)[C@H]2CC(=O)NCCc1ccccc1OC,·,·,·,·,-10.1,·
O=C(COC(=O)CCC1CCCC1)Nc1cccc(S(=O)(=O)N2CCOCC2)c1,-1.7,-1.9,14.9,25.5*,-1.9,-17.8
O=C(O/N=C1/CCCc2occc21)c1ccc(Cl)cc1Cl,33.7*,1.8,7.9,0.1,-1.8,-14.2
Cc1ccc(NS(=O)(=O)c2ccc3c(c2)oc(=O)n3C)cc1F,5.1,0.6,8.1,30.8*,-1.0,-5.2
CCc1cc2cc(C)ccc2nc1SCC(=O)NC1CCCC1,4.1,5.8,-22.2,30.3*,-2.7,-15.2
COc1ccc(-n2c(SCC(=O)Nc3cc(C)c(NC(=O)c4ccccc4)cc3OC)nnc2-c2cccnc2)cc1,·,·,·,·,-0.5,·
Clc1cc(Cl)cc(CNC2CCC23CCC(c2ccccc2)CC3)c1 (stereo not drawn),·,·,·,·,0.3,·
Cc1ccc(S(=O)(=O)N2CCC(=O)N(C(COC(=O)Nc3ccccc3)Cc3ccccc3)CC2)cc1 (stereo not drawn),34.8*,5.8,4.3,7.1,-2.2,-39.7
COc1ccc(NS(=O)(=O)c2ccc(OC)c(NC(=O)CCC3CCCCC3)c2)cc1,10.1,4.2,-5.9,28.5*,-3.5,-9.7
CN(CCO)c1cccc2c1S(=O)(=O)N(Cc1cn(Cc3ccc(F)cc3)nn1)Cc1ccccc1O2,·,·,·,·,4.3,·
CN1C(=O)c2cc(NC(=O)Nc3ccccc3)ccc2OC[C@H]2O[C@@H](CC(=O)NCc3ccc(-c4ccccc4)cc3)CC[C@@H]21,·,·,·,·,-21.6,·
SMILES,PAFAH1B2 FP inh,PAFAH1B3 inh,PAFAH2 inh,pPAFAH inh,mABHD4 FP,HTRA1 inhibitor
COC(C/C=C\C(=O)COCc1ccccc1)OC,·,·,·,25.2*,·,·
COC(=O)[C@]12C[C@H](CC(=O)NCC34CC5CC(CC(C5)C3)C4)C(=O)N(Cc3cccc4ccccc34)C1=C[C@H](C1CCCC1)O[C@@H]2C,·,·,·,·,0.1,·
CCCCCCCCN1[C@@H](CC(=O)OC)c2cc(F)ccc2S1(=O)=O,9.5,0.0,-5.9,4.5,-7.3,-17.9
O=C(CSc1nnc(-c2ccccn2)n1-c1ccccc1)Nc1ccccc1-c1ccccc1,·,·,·,·,-5.5,·
OC(c1ccccc1)(c1ccc(F)cc1)C(c1ccccc1)N1CCOCC1 (stereo not drawn),33.0*,2.2,-1.4,-0.3,·,-26.1
CCOC(=O)[C@]12CCCC3=C1N(CCC3)C(=O)[C@@H](CC(=O)NCc1ccccc1)C2,·,·,·,·,-1.9,·
O=C(Cc1ccc(Br)cc1)c1ccc(O)cc1O,82.0*,4.3,-2.7,3.8,-12.3,-7.2
Cc1ccc(NC(C)c2cc(Cl)ccc2O)cc1 (stereo not drawn),27.8*,2.4,-4.5,0.5,-13.6,-10.8
C(=Nc1ccc(Nc2ccccc2)cc1)c1ccc2ccccc2c1,4.6,4.8,7.2,11.1,·,72.6*
CC(C)CC(=O)O/N=C1\C(=O)N(Cc2ccc(Cl)cc2)c2ccc([N+](=O)[O-])cc21,·,·,·,35.4*,·,·
COc1ccc(CN2CCC(CNC(=O)Nc3ccccc3)CC2)cc1,·,·,·,·,-15.8,·
COC(=O)[C@]12C[C@H](CC(=O)N3CCC(c4ccccc4)CC3)C(=O)N(Cc3ccco3)C1=C[C@H](C(C)(C)C)O[C@@H]2C,·,·,·,·,-1.3,·
O=C(COc1coc(CN2CCc3ccccc32)cc1=O)NCCc1ccccc1,28.0*,5.1,1.5,4.3,1.7,-0.1
O=S(=O)(c1ccc(N2CCOCC2)cc1)N1CCOCC1,5.6,3.5,5.7,3.5,-0.8,-2.0
COC(=O)C12C=C3CC(c4ccc(OC)cc4)=C3C(=O)N1Cc1[nH]c3ccccc3c1C2 (stereo not drawn),·,·,·,·,2.2,·
COC(=O)[C@]12C[C@H](CC(=O)NCC34CC5CC(CC(C5)C3)C4)C(=O)N(Cc3ccco3)C1=C[C@H](COCc1ccccc1)O[C@@H]2C,·,·,·,·,7.5,·
CCOc1cccc(=O)c2c(C)n(Cc3ccccc3)c(C)c12,-1.5,3.0,7.0,26.5*,5.3,-3.6
O=c1[nH]c(=S)[nH]c2nc(-c3ccccc3)cnc12,4.0,8.7,1.0,-1.8,8.9,1.6
N#Cc1ccc(NCCCN2CCC(C(O)(c3ccccc3)c3ccccc3)CC2)cc1,·,·,·,·,3.3,·
CC(=O)NC(=S)NNC(=O)C(c1ccccc1)c1ccccc1,6.6,-2.9,5.8,3.1,-1.4,15.8
CCOc1cc(CNc2ccc(N3CCOCC3)cc2)cc(Br)c1OCC,3.6,8.0,7.3,25.0*,14.4,33.4
CCCc1cc(=O)[nH]c(SCC(=O)NC2CCCc3ccccc32)n1 (stereo not drawn),25.8*,-3.2,1.1,-1.4,-3.3,4.7
Brc1ccc(-c2nn3c(-c4ccccc4)nnc3s2)o1,·,·,·,·,0.3,·
O=C(c1ccccc1)n1ccc2ccc(-c3ccc4ccn(C(=O)c5ccccc5)c4c3)cc21,·,·,·,·,-7.5,·
COc1ccc(OC)c(S(=O)(=O)N(CC(=O)NC2CCC(C)CC2)c2cc(C)cc(C)c2)c1 (stereo not drawn),·,·,·,·,4.8,·
